Several values for one entry are separate records, joined by “and”; a condition that tells them apart may be missing. Equal values may be shown once.
Tested on: HEK-293T
Assay: Multiplex assay against HEK293T
Format: toxicity, cell-based
Conditions: human, number of replicates 2
Procedure, shortened: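 Live cells were stained at seeding with Hoechst33342, BioTracker Green Microtubule Cytoskeleton Dye, MitoTracker Red and Annexin V Alexa Fluor 680, then imaged on a CQ1 microscope at 37°C and 5% CO2 after compound addition. CellPathfinder machine-learning gating split cells into Hoechst high-intensity objects or normal cells. Normal cells were split into healthy, pyknosed or fragmented nuclei, and pyknosed cells into mitotic or apoptotic. Tubulin, mitochondrial-mass and membrane-permeability phenotypes are per cents of healthy-nucleus cells.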

[1] = 12 h, 1 µM, compound concentration 1 uM
[2] = 12 h, 10 µM, compound concentration 10 uM
[3] = 24 h, 1 µM, compound concentration 1 uM
[4] = 24 h, 10 µM, compound concentration 10 uM
[5] = 48 h, 1 µM, compound concentration 1 uM
[6] = 48 h, 10 µM, compound concentration 10 uM

COc1cccc(Cn2cc(C(=O)Nc3ccc(C)c(S(=O)(=O)N4CCOCC4)c3)c(-c3ccc(C)cc3)n2)c1
Population Apoptotic (%) [1]: 39% and 54% | Population Fragmented Nuclei (%) [1]: 2% | Population Healthy Nuclei (%) [1]: 81% and 84% | Population Hoechst High Intensity Objects (%) [1]: 5% and 4% | Population Membrane Permeable-Phenotype (%) [1]: 6% and 4% | Population Mitochondria Different-Phenotype (%) [1]: 25% and 22% | Population Mitotic Cells (%) [1]: 60% and 45% | Population Normal (%) [1]: 94% and 95% | Population Pyknosed Nuclei (%) [1]: 15% and 12% | Population Tubulin-Different-Phenotype (%) [1]: 76% | Total Cell Count [1]: 633 and 601 | Population Apoptotic (%) [2]: 35% and 56% | Population Fragmented Nuclei (%) [2]: 1% and 3% | Population Healthy Nuclei (%) [2]: 83% | Population Hoechst High Intensity Objects (%) [2]: 6% and 7% | Population Membrane Permeable-Phenotype (%) [2]: 21% and 19% | Population Mitochondria Different-Phenotype (%) [2]: 24% and 26% | Population Mitotic Cells (%) [2]: 64% and 43% | Population Normal (%) [2]: 93% and 92% | Population Pyknosed Nuclei (%) [2]: 14% and 13% | Population Tubulin-Different-Phenotype (%) [2]: 84% and 87% | Total Cell Count [2]: 611 and 568 | Population Apoptotic (%) [3]: 46% and 42% | Population Fragmented Nuclei (%) [3]: 5% and 4% | Population Healthy Nuclei (%) [3]: 84% and 87% | Population Hoechst High Intensity Objects (%) [3]: 9% and 6% | Population Membrane Permeable-Phenotype (%) [3]: 5% and 6% | Population Mitochondria Different-Phenotype (%) [3]: 13% and 12% | Population Mitotic Cells (%) [3]: 53% and 57% | Population Normal (%) [3]: 90% and 93% | Population Pyknosed Nuclei (%) [3]: 9% and 8% | Population Tubulin-Different-Phenotype (%) [3]: 59% | Total Cell Count [3]: 851 and 807 | Population Apoptotic (%) [4]: 34% and 50% | Population Fragmented Nuclei (%) [4]: 3% and 2% | Population Healthy Nuclei (%) [4]: 81% and 83% | Population Hoechst High Intensity Objects (%) [4]: 8% | Population Membrane Permeable-Phenotype (%) [4]: 19% and 22% | Population Mitochondria Different-Phenotype (%) [4]: 21% and 22% | Population Mitotic Cells (%) [4]: 65% and 50% | Population Normal (%) [4]: 91% | Population Pyknosed Nuclei (%) [4]: 15% and 13% | Population Tubulin-Different-Phenotype (%) [4]: 90% | Total Cell Count [4]: 684 and 610 | Population Apoptotic (%) [5]: 27% and 29% | Population Fragmented Nuclei (%) [5]: 8% | Population Healthy Nuclei (%) [5]: 87% and 85% | Population Hoechst High Intensity Objects (%) [5]: 9% | Population Membrane Permeable-Phenotype (%) [5]: 7% | Population Mitochondria Different-Phenotype (%) [5]: 3% and 4% | Population Mitotic Cells (%) [5]: 72% and 70% | Population Normal (%) [5]: 90% | Population Pyknosed Nuclei (%) [5]: 4% and 5% | Population Tubulin-Different-Phenotype (%) [5]: 39% and 45% | Total Cell Count [5]: 1564 and 1391 | Population Apoptotic (%) [6]: 23% and 62% | Population Fragmented Nuclei (%) [6]: 5% | Population Healthy Nuclei (%) [6]: 86% and 83% | Population Hoechst High Intensity Objects (%) [6]: 9% | Population Membrane Permeable-Phenotype (%) [6]: 26% and 27% | Population Mitochondria Different-Phenotype (%) [6]: 13% and 12% | Population Mitotic Cells (%) [6]: 76% and 37% | Population Normal (%) [6]: 90% | Population Pyknosed Nuclei (%) [6]: 7% and 10% | Population Tubulin-Different-Phenotype (%) [6]: 87% and 91% | Total Cell Count [6]: 752 and 689

CN(C)CCN(Cc1ccc(-c2ccc(CNCCc3ccccc3)cc2)cc1)C(=O)CCC1CCCC1.Cl.Cl
Population Apoptotic (%) [1]: 45% and 51% | Population Fragmented Nuclei (%) [1]: 2% and 1% | Population Healthy Nuclei (%) [1]: 87% and 86% | Population Hoechst High Intensity Objects (%) [1]: 6% and 3% | Population Membrane Permeable-Phenotype (%) [1]: 2% | Population Mitochondria Different-Phenotype (%) [1]: 34% and 33% | Population Mitotic Cells (%) [1]: 54% and 48% | Population Normal (%) [1]: 93% and 96% | Population Pyknosed Nuclei (%) [1]: 9% and 11% | Population Tubulin-Different-Phenotype (%) [1]: 86% and 78% | Total Cell Count [1]: 835 and 591 | Population Apoptotic (%) [2]: 61% and 57% | Population Fragmented Nuclei (%) [2]: 7% and 4% | Population Healthy Nuclei (%) [2]: 43% and 42% | Population Hoechst High Intensity Objects (%) [2]: 28% and 30% | Population Membrane Permeable-Phenotype (%) [2]: 4% and 1% | Population Mitochondria Different-Phenotype (%) [2]: 72% and 73% | Population Mitotic Cells (%) [2]: 38% and 42% | Population Normal (%) [2]: 71% and 69% | Population Pyknosed Nuclei (%) [2]: 48% and 52% | Population Tubulin-Different-Phenotype (%) [2]: 93% and 96% | Total Cell Count [2]: 396 and 358 | Population Apoptotic (%) [3]: 36% | Population Fragmented Nuclei (%) [3]: 4% and 6% | Population Healthy Nuclei (%) [3]: 89% and 85% | Population Hoechst High Intensity Objects (%) [3]: 6% and 5% | Population Membrane Permeable-Phenotype (%) [3]: 1% | Population Mitochondria Different-Phenotype (%) [3]: 17% and 21% | Population Mitotic Cells (%) [3]: 63% | Population Normal (%) [3]: 93% and 94% | Population Pyknosed Nuclei (%) [3]: 6% and 7% | Population Tubulin-Different-Phenotype (%) [3]: 63% and 61% | Total Cell Count [3]: 1227 and 899 | Population Apoptotic (%) [4]: 73% | Population Fragmented Nuclei (%) [4]: 5% | Population Healthy Nuclei (%) [4]: 42% and 36% | Population Hoechst High Intensity Objects (%) [4]: 31% and 39% | Population Membrane Permeable-Phenotype (%) [4]: 3% and 1% | Population Mitochondria Different-Phenotype (%) [4]: 80% and 84% | Population Mitotic Cells (%) [4]: 26% | Population Normal (%) [4]: 68% and 60% | Population Pyknosed Nuclei (%) [4]: 51% and 57% | Population Tubulin-Different-Phenotype (%) [4]: 89% and 95% | Total Cell Count [4]: 357 and 312 | Population Apoptotic (%) [5]: 15% and 20% | Population Fragmented Nuclei (%) [5]: 12% and 9% | Population Healthy Nuclei (%) [5]: 84% and 86% | Population Hoechst High Intensity Objects (%) [5]: 8% | Population Membrane Permeable-Phenotype (%) [5]: 4% and 5% | Population Mitochondria Different-Phenotype (%) [5]: 0% and 2% | Population Mitotic Cells (%) [5]: 84% and 79% | Population Normal (%) [5]: 91% | Population Pyknosed Nuclei (%) [5]: 3% and 4% | Population Tubulin-Different-Phenotype (%) [5]: 21% and 25% | Total Cell Count [5]: 3014 and 1979 | Population Apoptotic (%) [6]: 88% and 79% | Population Fragmented Nuclei (%) [6]: 9% and 5% | Population Healthy Nuclei (%) [6]: 30% and 28% | Population Hoechst High Intensity Objects (%) [6]: 33% and 40% | Population Membrane Permeable-Phenotype (%) [6]: 1% and 0% | Population Mitochondria Different-Phenotype (%) [6]: 82% and 91% | Population Mitotic Cells (%) [6]: 11% and 20% | Population Normal (%) [6]: 66% and 59% | Population Pyknosed Nuclei (%) [6]: 60% and 65% | Population Tubulin-Different-Phenotype (%) [6]: 84% and 93% | Total Cell Count [6]: 318 and 281

CN1CCc2cc(Cl)c(O)cc2[C@@H](c2ccccc2)C1.Cl
Population Apoptotic (%) [1]: 48% and 46% | Population Fragmented Nuclei (%) [1]: 3% and 4% | Population Healthy Nuclei (%) [1]: 84% and 85% | Population Hoechst High Intensity Objects (%) [1]: 7% and 5% | Population Membrane Permeable-Phenotype (%) [1]: 5% and 3% | Population Mitochondria Different-Phenotype (%) [1]: 23% and 12% | Population Mitotic Cells (%) [1]: 51% and 53% | Population Normal (%) [1]: 92% and 94% | Population Pyknosed Nuclei (%) [1]: 12% and 10% | Population Tubulin-Different-Phenotype (%) [1]: 50% and 47% | Total Cell Count [1]: 505 and 645 | Population Apoptotic (%) [2]: 40% and 55% | Population Fragmented Nuclei (%) [2]: 4% | Population Healthy Nuclei (%) [2]: 87% and 85% | Population Hoechst High Intensity Objects (%) [2]: 6% and 8% | Population Membrane Permeable-Phenotype (%) [2]: 3% and 4% | Population Mitochondria Different-Phenotype (%) [2]: 11% | Population Mitotic Cells (%) [2]: 59% and 45% | Population Normal (%) [2]: 93% and 91% | Population Pyknosed Nuclei (%) [2]: 8% and 9% | Population Tubulin-Different-Phenotype (%) [2]: 54% and 52% | Total Cell Count [2]: 819 and 669 | Population Apoptotic (%) [3]: 47% and 31% | Population Fragmented Nuclei (%) [3]: 6% and 5% | Population Healthy Nuclei (%) [3]: 83% and 88% | Population Hoechst High Intensity Objects (%) [3]: 7% | Population Membrane Permeable-Phenotype (%) [3]: 1% and 3% | Population Mitochondria Different-Phenotype (%) [3]: 8% and 3% | Population Mitotic Cells (%) [3]: 52% and 68% | Population Normal (%) [3]: 92% | Population Pyknosed Nuclei (%) [3]: 9% and 6% | Population Tubulin-Different-Phenotype (%) [3]: 25% and 24% | Total Cell Count [3]: 778 and 975 | Population Apoptotic (%) [4]: 38% and 37% | Population Fragmented Nuclei (%) [4]: 7% and 8% | Population Healthy Nuclei (%) [4]: 88% and 87% | Population Hoechst High Intensity Objects (%) [4]: 8% and 7% | Population Membrane Permeable-Phenotype (%) [4]: 5% and 4% | Population Mitochondria Different-Phenotype (%) [4]: 3% | Population Mitotic Cells (%) [4]: 61% and 62% | Population Normal (%) [4]: 91% and 92% | Population Pyknosed Nuclei (%) [4]: 4% | Population Tubulin-Different-Phenotype (%) [4]: 35% and 38% | Total Cell Count [4]: 1332 and 988 | Population Apoptotic (%) [5]: 10% and 5% | Population Fragmented Nuclei (%) [5]: 10% and 11% | Population Healthy Nuclei (%) [5]: 85% and 84% | Population Hoechst High Intensity Objects (%) [5]: 8% and 9% | Population Membrane Permeable-Phenotype (%) [5]: 3% and 6% | Population Mitochondria Different-Phenotype (%) [5]: 1% and 0% | Population Mitotic Cells (%) [5]: 89% and 94% | Population Normal (%) [5]: 91% and 90% | Population Pyknosed Nuclei (%) [5]: 3% | Population Tubulin-Different-Phenotype (%) [5]: 10% and 14% | Total Cell Count [5]: 1964 and 2487 | Population Apoptotic (%) [6]: 6% and 16% | Population Fragmented Nuclei (%) [6]: 22% and 20% | Population Healthy Nuclei (%) [6]: 75% and 77% | Population Hoechst High Intensity Objects (%) [6]: 9% and 10% | Population Membrane Permeable-Phenotype (%) [6]: 10% | Population Mitochondria Different-Phenotype (%) [6]: 0% | Population Mitotic Cells (%) [6]: 93% and 83% | Population Normal (%) [6]: 90% and 89% | Population Pyknosed Nuclei (%) [6]: 2% | Population Tubulin-Different-Phenotype (%) [6]: 20% and 21% | Total Cell Count [6]: 3504 and 2430
